In ChEMBL document CHEMBL4732065 (Eur J Med Chem, 2021):
pIC50: −log10 of the molar value.

Species: Homo sapiens
Assay: Selectivity index, ratio of IC50 for recombinant human CYP1A1 to IC50 for recombinant human CYP1B1

First: COc1ccc(OC)c2c1c(OC)cc1c(=O)cc(-c3cccs3)oc12
Second: COc1ccc(OC)c2c1c(OC)cc1c(=O)cc(-c3cccc(F)n3)oc12
The Ratio IC50 of the first is lower: 0.9 for the first, 6.1 for the second.

Going from COc1ccc(OC)c2c1c(OC)cc1c(=O)cc(-c3cncc(N)c3)oc12 to COc1ccc(OC)c2c1c(OC)cc1c(=O)cc(-c3ccnc(O)c3)oc12, the Ratio IC50 rises from 0.8 to 3.8.

COc1ccc(OC)c2c1c(OC)cc1c(=O)cc(-c3cc(Cl)cc(N4CCN(C)CC4)c3)oc12 and COc1ccc(OC)c2c1c(OC)cc1c(=O)cc(-c3ccnnc3)oc12 cannot be ordered by Ratio IC50: over 1.9 for the first, 62.9 for the second.

Biological target: T1, Cytochrome P450 1A1 (Homo sapiens, UniProt P04798)
T1 sequence (P04798 whole entry): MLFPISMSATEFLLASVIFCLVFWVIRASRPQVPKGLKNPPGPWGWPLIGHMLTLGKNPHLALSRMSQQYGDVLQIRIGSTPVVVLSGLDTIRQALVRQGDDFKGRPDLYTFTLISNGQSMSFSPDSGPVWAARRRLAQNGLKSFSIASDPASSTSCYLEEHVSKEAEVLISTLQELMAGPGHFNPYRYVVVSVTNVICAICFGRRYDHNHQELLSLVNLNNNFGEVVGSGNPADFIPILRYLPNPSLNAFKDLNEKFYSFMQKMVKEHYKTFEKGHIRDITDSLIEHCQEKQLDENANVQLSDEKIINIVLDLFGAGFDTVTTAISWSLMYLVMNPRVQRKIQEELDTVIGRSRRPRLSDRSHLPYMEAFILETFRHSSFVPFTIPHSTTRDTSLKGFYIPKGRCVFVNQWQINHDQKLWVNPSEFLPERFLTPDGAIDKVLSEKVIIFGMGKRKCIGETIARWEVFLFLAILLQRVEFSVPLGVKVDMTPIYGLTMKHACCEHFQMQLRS
Assay: Inhibition of recombinant human CYP1A1 using 7-ethoxyresorufin as substrate after 15 mins in presence of NADP+ by EROD assay
Format: ADME
Procedure, shortened: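 Recombinant human CYP1 Supersomes co-expressing P450 reductase; 20 fmol CYP1B1, 10 fmol CYP1A1 or 60 fmol CYP1A2 per well. Incubated at 37 °C (1B1 35 min, 1A1 15 min, 1A2 50 min). Stopped with cold methanol; fluorescence read at 544/590 nm; triplicates.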

COc1ccc(OC)c2c1c(OC)cc1c(=O)cc(-c3ccc(N4CCN(C)CC4)cc3)oc12 and COc1ccc(OC)c2c1c(OC)cc1c(=O)cc(-c3cccc(N4CCN(C)CC4)c3)oc12 cannot be ordered by pIC50: under 6.00 for the first, under 6.00 for the second.

COc1ccc(OC)c2c1c(OC)cc1c(=O)cc(-c3cccnc3O)oc12 and COc1ccc(OC)c2c1c(OC)cc1c(=O)cc(-c3ccnc(O)c3)oc12 are within 0.2 log units of each other in pIC50: 6.82 for the first, 6.63 for the second.

Compared with COc1ccc(OC)c2c1c(OC)cc1c(=O)cc(-c3cccs3)oc12, COc1ccc(OC)c2c1c(OC)cc1c(=O)cc(-c3cccc(F)n3)oc12 is 0.28 log units higher in pIC50: 8.36 for the first, 8.64 for the second.

Going from COc1ccc(OC)c2c1c(OC)cc1c(=O)cc(-c3cncc(N)c3)oc12 to COc1ccc(OC)c2c1c(OC)cc1c(=O)cc(-c3ccnnc3)oc12, the pIC50 falls from 7.73 to 6.90 (0.83 log units).

With COc1ccc(OC)c2c1c(OC)cc1c(=O)cc(-c3cc(Cl)cc(N4CCN(C)CC4)c3)oc12 the pIC50 was under 6.00.

Biological target: T2, Cytochrome P450 1B1 (Homo sapiens, UniProt Q16678)
T2 sequence (Q16678 whole entry): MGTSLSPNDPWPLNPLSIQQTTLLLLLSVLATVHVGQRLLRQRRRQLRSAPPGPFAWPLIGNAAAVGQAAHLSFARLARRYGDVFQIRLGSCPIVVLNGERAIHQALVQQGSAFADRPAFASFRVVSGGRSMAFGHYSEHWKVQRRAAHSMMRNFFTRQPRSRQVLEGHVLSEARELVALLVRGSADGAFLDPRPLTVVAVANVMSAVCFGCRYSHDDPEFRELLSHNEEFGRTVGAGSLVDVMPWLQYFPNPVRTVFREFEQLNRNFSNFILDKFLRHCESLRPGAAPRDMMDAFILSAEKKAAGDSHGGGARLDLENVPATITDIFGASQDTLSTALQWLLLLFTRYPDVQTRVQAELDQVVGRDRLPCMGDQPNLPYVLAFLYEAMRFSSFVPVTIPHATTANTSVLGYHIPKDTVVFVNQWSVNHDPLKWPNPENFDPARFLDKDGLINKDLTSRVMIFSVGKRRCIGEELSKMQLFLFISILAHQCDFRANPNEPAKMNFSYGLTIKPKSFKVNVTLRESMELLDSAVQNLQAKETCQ
Assay: Inhibition of recombinant human CYP1B1 using 7-ethoxyresorufin as substrate after 35 mins in presence of NADP+ by EROD assay
Procedure, shortened: (§1)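 Recombinant human CYP1 Supersomes co-expressing P450 reductase; 20 fmol CYP1B1, 10 fmol CYP1A1 or 60 fmol CYP1A2 per well. Incubated at 37 °C (1B1 35 min, 1A1 15 min, 1A2 50 min).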

COc1ccc(OC)c2c1c(OC)cc1c(=O)cc(-c3ccc(N4CCN(C)CC4)cc3)oc12 and COc1ccc(OC)c2c1c(OC)cc1c(=O)cc(-c3cccc(N4CCN(C)CC4)c3)oc12 cannot be ordered by pIC50: under 6.00 for the first, under 6.00 for the second.

Compared with COc1ccc(OC)c2c1c(OC)cc1c(=O)cc(-c3cccnc3O)oc12, COc1ccc(OC)c2c1c(OC)cc1c(=O)cc(-c3ccnc(O)c3)oc12 is higher in pIC50: under 6.00 for the first, 7.21 for the second.

Compared with COc1ccc(OC)c2c1c(OC)cc1c(=O)cc(-c3cccs3)oc12, COc1ccc(OC)c2c1c(OC)cc1c(=O)cc(-c3cccc(F)n3)oc12 is 1.10 log units higher in pIC50: 8.32 for the first, 9.42 for the second. The second is the more potent here.

First: COc1ccc(OC)c2c1c(OC)cc1c(=O)cc(-c3cncc(N)c3)oc12
Second: COc1ccc(OC)c2c1c(OC)cc1c(=O)cc(-c3ccnnc3)oc12
The pIC50 of the first is 1.06 log units lower: 7.64 for the first, 8.70 for the second.

Work on COc1ccc(OC)c2c1c(OC)cc1c(=O)cc(-c3cc(Cl)cc(N4CCN(C)CC4)c3)oc12 yielded a pIC50 of 6.28.

Biological target: T3, Cytochrome P450 1A2 (Homo sapiens, UniProt P05177)
T3 sequence (P05177 whole entry): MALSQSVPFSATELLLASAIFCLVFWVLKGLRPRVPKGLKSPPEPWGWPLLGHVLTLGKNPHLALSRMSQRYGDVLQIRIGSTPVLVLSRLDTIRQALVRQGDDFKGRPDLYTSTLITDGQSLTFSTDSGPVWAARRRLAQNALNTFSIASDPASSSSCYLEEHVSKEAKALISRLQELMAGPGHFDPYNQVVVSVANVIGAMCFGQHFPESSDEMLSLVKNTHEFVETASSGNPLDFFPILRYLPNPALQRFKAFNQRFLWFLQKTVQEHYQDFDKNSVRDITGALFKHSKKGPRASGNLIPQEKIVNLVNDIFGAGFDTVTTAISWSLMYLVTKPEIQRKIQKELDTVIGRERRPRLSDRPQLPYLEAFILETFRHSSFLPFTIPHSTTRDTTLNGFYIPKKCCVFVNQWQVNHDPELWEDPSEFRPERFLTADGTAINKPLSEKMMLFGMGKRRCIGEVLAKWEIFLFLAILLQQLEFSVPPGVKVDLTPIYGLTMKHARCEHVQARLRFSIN
Assay: Inhibition of recombinant human CYP1A2 using 7-ethoxyresorufin as substrate after 50 mins in presence of NADP+ by EROD assay
Format: ADME
Procedure, shortened: as §1

COc1ccc(OC)c2c1c(OC)cc1c(=O)cc(-c3ccc(N4CCN(C)CC4)cc3)oc12 and COc1ccc(OC)c2c1c(OC)cc1c(=O)cc(-c3cccc(N4CCN(C)CC4)c3)oc12 cannot be ordered by pIC50: under 6.00 for the first, under 6.00 for the second.

COc1ccc(OC)c2c1c(OC)cc1c(=O)cc(-c3cccnc3O)oc12 and COc1ccc(OC)c2c1c(OC)cc1c(=O)cc(-c3ccnc(O)c3)oc12 cannot be ordered by pIC50: under 6.00 for the first, under 6.00 for the second.

First: COc1ccc(OC)c2c1c(OC)cc1c(=O)cc(-c3cccs3)oc12
Second: COc1ccc(OC)c2c1c(OC)cc1c(=O)cc(-c3cccc(F)n3)oc12
The pIC50 of the first is 1.22 log units higher: 7.39 for the first, 6.17 for the second.

Compared with COc1ccc(OC)c2c1c(OC)cc1c(=O)cc(-c3cncc(N)c3)oc12, COc1ccc(OC)c2c1c(OC)cc1c(=O)cc(-c3ccnnc3)oc12 is lower in pIC50: 6.20 for the first, under 6.00 for the second. The first is the more potent here.

COc1ccc(OC)c2c1c(OC)cc1c(=O)cc(-c3cc(Cl)cc(N4CCN(C)CC4)c3)oc12 gave a pIC50 of under 6.00.

Species: Homo sapiens
Assay: Selectivity index, ratio of IC50 for recombinant human CYP1A2 to IC50 for recombinant human CYP1B1

Compared with COc1ccc(OC)c2c1c(OC)cc1c(=O)cc(-c3cccs3)oc12, COc1ccc(OC)c2c1c(OC)cc1c(=O)cc(-c3cccc(F)n3)oc12 is higher in Ratio IC50: 8.4 for the first, 1760 for the second.

COc1ccc(OC)c2c1c(OC)cc1c(=O)cc(-c3cncc(N)c3)oc12 and COc1ccc(OC)c2c1c(OC)cc1c(=O)cc(-c3ccnc(O)c3)oc12 cannot be ordered by Ratio IC50: 27.4 for the first, over 16.3 for the second.

COc1ccc(OC)c2c1c(OC)cc1c(=O)cc(-c3cc(Cl)cc(N4CCN(C)CC4)c3)oc12 and COc1ccc(OC)c2c1c(OC)cc1c(=O)cc(-c3ccnnc3)oc12 cannot be ordered by Ratio IC50: over 1.9 for the first, over 500 for the second.
